From ChEMBL document CHEMBL4834396, “Molecular Recognition and Imaging of Human Telomeric G-Quadruplex DNA in Live Cells: A Systematic Advancement of Thiazole Orange Scaffold To Enhance Binding Specificity and Inhibition of Gene Expression” (J Med Chem, 2021)
The source made the active and inactive calls. The rule behind the calls is not given here.

Assays:
[1] = system: Quadruplex DNA [UNDEFINED MUTATION]; experiment: Effect on confirmation of telomeric Htg24 G-quadruplex DNA A14G mutant (unknown origin) assessed as hybrid topology at 5 uM at pH 7.4 by circular dichroism analysis; format: nucleic-acid assay; conditions: Homo sapiens
Summary of the method: (§1)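 CD spectra recorded on G4-DNA and ligand, each at 5 μM, in 10 mM Tris-HCl, pH 7.4, with 60 mM KCl. Scan range 220–340 nm in a 1 mm quartz cuvette, 1 nm bandwidth and step, 0.5 s/point. Each spectrum is the average of three scans.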

[2] = system: Quadruplex DNA; experiment: Binding affinity to G4 quadruplex DNA in human HeLa cells assessed as BG4 foci formation at 10 to 20 uM; format: cell-based; conditions: dose 10-20 µM
[3] = system: Quadruplex DNA [UNDEFINED MUTATION]; experiment: Binding affinity to telomeric Htg24 G-quadruplex DNA G3A mutant (unknown origin) assessed as negative fluorescence signal at 5 uM under pH condition 7.4 by fluorescence titration analysis; format: nucleic-acid assay; conditions: Homo sapiens
Summary of the method: (§2)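 Ligand held at 5 μM and mixed with each Htg24 point mutant in Tris-HCl buffer containing 60 mM KCl, pH 7.4. Fluorescence was read, and the signal change was computed as (F mutant − F wild type)/F wild type.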

[4] = system: Quadruplex DNA; experiment: Binding affinity to telomeric Htg24 G-quadruplex DNA (unknown origin) assessed as change in melting temperature at 5 uM at pH 7.4 by circular dichroism analysis; format: nucleic-acid assay
Summary of the method: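 CD melting: G4-DNA 5 μM with ligand 5 μM in 10 mM Tris-HCl pH 7.4, 60 mM KCl; signal recorded at 1 °C intervals from 25 to 95 °C, heating 1.0 °C/min.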

[5] = system: Quadruplex DNA; experiment: Binding affinity to telomeric Htg24 G-quadruplex DNA (unknown origin) assessed as compound-DNA complex stoichiometry ratio of 1:1 by Job's plot analysis; format: nucleic-acid assay
[6] = system: Quadruplex DNA [UNDEFINED MUTATION]; experiment: Effect on confirmation of telomeric Htg24 G-quadruplex DNA G16A mutant (unknown origin) assessed as parallel topology at 5 uM at pH 7.4 by circular dichroism analysis; format: nucleic-acid assay; conditions: Homo sapiens; summary of the method: as §1
[7] = system: Quadruplex DNA; experiment: Binding affinity to telomeric Htg24 G-quadruplex DNA (unknown origin) at pH 7.4 by fluorescence titration analysis; format: nucleic-acid assay
[8] = system: Quadruplex DNA [UNDEFINED MUTATION]; experiment: Binding affinity to telomeric Htg24 G-quadruplex DNA A20G mutant (unknown origin) assessed as negative fluorescence signal at 5 uM under pH condition 7.4 by fluorescence titration analysis; format: nucleic-acid assay; conditions: Homo sapiens
Summary of the method: (§3)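 Ligand 5 μM mixed with wild-type or point-mutant Htg24 in Tris-HCl buffer with 60 mM KCl; signal change calculated as (F mutant − F wild type)/F wild type.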

[9] = system: Quadruplex DNA; experiment: Binding affinity to telomeric Htg24 G-quadruplex DNA (unknown origin) assessed as stroke shift under at 480 to 483 nm at pH 7.4 by spectrophotometric method
[10] = system: Quadruplex DNA [UNDEFINED MUTATION]; experiment: Binding affinity to telomeric Htg24 G-quadruplex DNA G17C mutant (unknown origin) assessed as negative fluorescence signal at 5 uM under pH condition 7.4 by fluorescence titration analysis; format: nucleic-acid assay; conditions: Homo sapiens; summary of the method: as §3
[11] = system: Quadruplex DNA; experiment: Binding affinity to telomeric Htg24 G-quadruplex DNA (unknown origin) assessed as fluorescence quantum yield by fluorescence spectrophotometric method; format: nucleic-acid assay
Summary of the method: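 Fluorescence quantum yield determined against fluorescein (Φ = 0.95) in 1% NaOH ethanol. Five increasing ligand concentrations added to fixed DNA, with absorbance and emission recorded for each.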

[12] = system: Quadruplex DNA [UNDEFINED MUTATION]; experiment: Effect on confirmation of telomeric Htg24 G-quadruplex DNA G22C mutant (unknown origin) assessed as hybrid topology at 5 uM at pH 7.4 by circular dichroism analysis; format: nucleic-acid assay; conditions: Homo sapiens; summary of the method: as §1
[13] = system: Quadruplex DNA [UNDEFINED MUTATION]; experiment: Binding affinity to telomeric Htg24 G-quadruplex DNA G23C mutant (unknown origin) assessed as fluorescence signal at 5 uM under pH condition 7.4 by fluorescence titration analysis; format: nucleic-acid assay; conditions: Homo sapiens; summary of the method: as §2
[14] = target: Telomerase reverse transcriptase (Homo sapiens) (UniProt O14746); experiment: Inhibition of telomerase in human HeLa cells incubated for 36 hrs by TRAP assay; format: cell-based; conditions: dose 1-20 µM
Chain of Telomerase reverse transcriptase (Homo sapiens) (O14746 whole entry): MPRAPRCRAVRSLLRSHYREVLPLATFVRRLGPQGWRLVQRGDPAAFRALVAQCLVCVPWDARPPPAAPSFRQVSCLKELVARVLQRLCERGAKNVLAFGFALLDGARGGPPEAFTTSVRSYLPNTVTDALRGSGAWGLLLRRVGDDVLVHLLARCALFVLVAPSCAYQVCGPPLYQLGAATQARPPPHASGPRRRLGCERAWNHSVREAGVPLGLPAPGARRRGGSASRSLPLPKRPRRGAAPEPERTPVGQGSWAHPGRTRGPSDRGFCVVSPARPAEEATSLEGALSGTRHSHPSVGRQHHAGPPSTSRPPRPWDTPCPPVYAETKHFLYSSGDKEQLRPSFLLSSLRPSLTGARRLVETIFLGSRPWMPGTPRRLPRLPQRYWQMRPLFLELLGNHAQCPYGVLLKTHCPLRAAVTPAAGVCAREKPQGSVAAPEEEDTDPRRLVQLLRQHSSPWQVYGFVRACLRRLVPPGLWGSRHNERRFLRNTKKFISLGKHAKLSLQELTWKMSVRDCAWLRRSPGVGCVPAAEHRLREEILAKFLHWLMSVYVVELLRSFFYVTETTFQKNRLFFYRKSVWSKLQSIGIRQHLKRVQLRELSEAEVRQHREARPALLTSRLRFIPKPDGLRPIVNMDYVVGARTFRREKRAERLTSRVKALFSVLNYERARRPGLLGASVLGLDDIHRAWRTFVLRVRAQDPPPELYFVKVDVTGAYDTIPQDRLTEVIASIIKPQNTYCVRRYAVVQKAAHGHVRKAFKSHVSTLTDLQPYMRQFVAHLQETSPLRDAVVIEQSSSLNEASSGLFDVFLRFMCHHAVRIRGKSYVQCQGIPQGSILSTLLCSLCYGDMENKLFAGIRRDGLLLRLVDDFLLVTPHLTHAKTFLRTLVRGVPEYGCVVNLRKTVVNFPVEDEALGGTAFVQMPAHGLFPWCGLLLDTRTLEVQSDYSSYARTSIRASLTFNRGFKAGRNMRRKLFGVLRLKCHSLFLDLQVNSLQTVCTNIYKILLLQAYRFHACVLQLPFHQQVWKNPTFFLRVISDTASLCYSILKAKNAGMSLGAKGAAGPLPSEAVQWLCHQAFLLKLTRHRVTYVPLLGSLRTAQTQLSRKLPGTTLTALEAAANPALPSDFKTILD
Summary of the method: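 HeLa cells were treated with ligand for 36 h, and 10^6 cells were lysed in CHAPS buffer on ice for 30 min. Extract protein (10–750 ng/ml) was extended with TS primer in TRAP buffer (pH 8.3) at 30 °C for 30 min, then heat-inactivated at 95 °C. Products were PCR-amplified for 33 cycles, resolved on 10% native PAGE and stained with SYBR Gold.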

[15] = system: Quadruplex DNA; experiment: Binding affinity to c-myc promoter G-quadruplex DNA Pu22 (unknown origin) assessed as equilibrium binding constant at 5 uM at 25 degreeC by […]; format: nucleic-acid assay
Summary of the method: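 Fluorescence titration: ligand 5 μM in 10 mM Tris-HCl pH 7.4 with 60 mM KCl, nucleic acid added until saturation, 25 °C. Keq from nonlinear fit of F/F0 to an independent-site model.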

[16] = system: Quadruplex DNA; experiment: Binding affinity to G4 quadruplex DNA in human U87 cells assessed as increase in BG4-induced fluorescence signal at 5 uM incubated for 30 mins by immunofluorescence based confocal microscopic analysis; format: cell-based
Summary of the method: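 U87 cells fixed in 4% paraformaldehyde for 15 min, permeabilized with 0.1% Triton X-100 at 37 °C for 30 min, blocked with 5% goat serum for 3 h. BG4 antibody 3 h at 37 °C, then DyLight 405 anti-mouse IgG 3 h at 37 °C, then ligand 5 μM for 30 min. Confocal imaging for co-localization.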

[17] = system: Quadruplex DNA [UNDEFINED MUTATION]; experiment: Effect on confirmation of telomeric Htg24 G-quadruplex DNA G16T mutant (unknown origin) assessed as parallel topology at 5 uM at pH 7.4 by circular dichroism analysis; format: nucleic-acid assay; conditions: Homo sapiens; summary of the method: as §1
[18] = target: Quadruplex DNA; experiment: Binding affinity to telomeric Htg24 G-quadruplex DNA (unknown origin) assessed as dissociation constant by isothermal titration calorimetric analysis; format: nucleic-acid assay
Summary of the method: (§4)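 ITC at 25 °C: DNA preannealed at 95 °C for 5 min, cooled and held at 4 °C overnight, in 25 mM KH2PO4, 60 mM KCl, pH 7.4, 0.5% DMSO. DNA 10 μM in cell, ligand 500 μM in syringe; 19 injections of 4 s, 150 s apart, 750 rpm stirring; blank heat subtracted before model fitting.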

[19] = system: Quadruplex DNA [UNDEFINED MUTATION]; experiment: Effect on confirmation of telomeric Htg24 G-quadruplex DNA T12G mutant (unknown origin) assessed as hybrid topology at 5 uM at pH 7.4 by circular dichroism analysis; format: nucleic-acid assay; conditions: Homo sapiens; summary of the method: as §1
[20] = target: Quadruplex DNA; experiment: Binding affinity to telomeric Htg22 G-quadruplex DNA (unknown origin) assessed as dissociation constant by isothermal titration calorimetric analysis; format: nucleic-acid assay; summary of the method: as §4
[21] = system: Quadruplex DNA [UNDEFINED MUTATION]; experiment: Binding affinity to telomeric Htg24 G-quadruplex DNA G16T mutant (unknown origin) assessed as negative fluorescence signal at 5 uM under pH condition 7.4 by fluorescence titration analysis; format: nucleic-acid assay; conditions: Homo sapiens; summary of the method: as §3
[22] = system: Quadruplex DNA [UNDEFINED MUTATION]; experiment: Binding affinity to telomeric Htg24 G-quadruplex DNA G3C mutant (unknown origin) assessed as negative fluorescence signal at 5 uM under pH condition 7.4 by fluorescence titration analysis; format: nucleic-acid assay; conditions: Homo sapiens; summary of the method: as §2
[23] = system: Quadruplex DNA; experiment: Binding affinity to G4 quadruplex DNA in human HeLa cells assessed as increase in number of BG4 foci at 10 to 20 uM; format: cell-based; conditions: dose 10-20 µM

Activity [1]: Active
Activity [3]: Active
ΔTm [4]: 9.1 °C
Activity [5]: Active
Activity [6]: Active
Activity [7]: Active
Activity [8]: Active
Activity [9]: 162 nm
Activity [10]: Active
Activity [11]: 0.217
Activity [12]: Active
Activity [13]: inactive
inhibition [14]: Dose-Dependent Effect
Kb [15]: 309000 M⁻¹
Activity [17]: Active
Kd [18]: 650 nM
Activity [19]: Active
Kd [20]: 710 nM
Activity [21]: Active
Activity [22]: Active
Compound: CN(C)c1ccc(/C=C/c2cc(/C=C3\Sc4ccccc4N3CCCN3CCOCC3)c3ccccc3[n+]2C)cc1.[I-]
Activity [2]: Active
Activity [16]: Active
Activity [23]: Active
